The values below come from article PMC10975586 (ACS Omega, 2024).

In one assay the target is jack bean (JB) urease (Canavalia ensiformis, UniProt P07374). The assay can be described thus: Urease inhibitory assay. It counts as biochemical. The settings on record: for inhibition at 250 µM: read-out: inhibition (%) at 0.25 mM, JB urease; for inhibition at 250 µM / inhibition (%) at 0.25 mM: 0.25 mM, mean ± SEM, n = 3–4; for urease inhibitory profile (in words) / inhibition (%) at 0.25 mM: JB urease.
Sequence of jack bean (JB) urease (P07374 whole entry, looked up): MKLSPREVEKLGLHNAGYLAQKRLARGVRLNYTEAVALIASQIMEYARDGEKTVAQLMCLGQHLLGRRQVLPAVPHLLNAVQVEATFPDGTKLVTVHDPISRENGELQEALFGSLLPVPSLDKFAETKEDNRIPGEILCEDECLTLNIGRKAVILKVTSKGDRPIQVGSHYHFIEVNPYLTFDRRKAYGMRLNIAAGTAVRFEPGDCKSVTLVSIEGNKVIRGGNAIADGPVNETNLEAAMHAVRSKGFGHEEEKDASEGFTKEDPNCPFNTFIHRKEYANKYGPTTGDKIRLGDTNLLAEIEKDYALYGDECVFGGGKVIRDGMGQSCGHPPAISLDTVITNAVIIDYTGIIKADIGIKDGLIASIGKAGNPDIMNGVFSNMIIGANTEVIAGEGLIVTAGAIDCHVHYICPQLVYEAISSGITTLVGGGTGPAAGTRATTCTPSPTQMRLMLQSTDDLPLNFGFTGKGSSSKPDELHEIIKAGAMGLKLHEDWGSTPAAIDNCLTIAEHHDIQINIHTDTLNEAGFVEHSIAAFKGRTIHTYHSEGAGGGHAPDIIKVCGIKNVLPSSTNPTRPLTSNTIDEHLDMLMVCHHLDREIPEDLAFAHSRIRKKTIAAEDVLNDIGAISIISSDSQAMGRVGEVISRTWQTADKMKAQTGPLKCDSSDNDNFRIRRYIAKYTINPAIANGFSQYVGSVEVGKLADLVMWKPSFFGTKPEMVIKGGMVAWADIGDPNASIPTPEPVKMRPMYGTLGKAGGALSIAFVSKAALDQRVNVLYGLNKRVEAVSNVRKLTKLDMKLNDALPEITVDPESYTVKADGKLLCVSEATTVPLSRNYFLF

A further assay concerns the target JB urease enzyme (Canavalia ensiformis, UniProt P07374). The assay can be described thus: Kinetic analysis of JB urease inhibition. The settings on record: for Vmax: in presence of the inhibitor. The class given is biochemical, jack bean. The gist of the method:
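Jack bean urease (1 unit/well) in 50 mM phosphate buffer pH 7.4 is preincubated with test compound for 10 min at 37 °C. Urea is added from a 50 mM solution and the reaction runs 15 min. Phenol-alkali reagent stops it, and A630 is read after 10 min. Mode of inhibition, Km, Vmax and Ki come from double-reciprocal plots and nonlinear regression (mean ± SEM, n = 3).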

The structures appear in SMILES notation. Values joined by “and” are separate entries in the source; they are usually repeats but may differ in a detail not shown here. Equal values may be shown once. “Also recorded” adds a separate entry of the source. Read-outs that look alike come from different tables or passages of the source.

Sequence of JB urease enzyme (P07374 whole entry, looked up): as above

Broadly, the IC50 is the concentration at which inhibition is half-maximal. A high value points to weaker potency in that assay. For orientation: inhibition means the share of the control response that was lost under treatment. For the compound `N[C@@H](C(=O)N[C@@H]1C(=O)N2C(C(=O)O)=C(Cl)CS[C@H]12)c1ccccc1` [cefaclor], at jack bean (JB) urease, the IC50 was determined as 62.9 ± 0.78 µM and the inhibition at 250 µM turned out to be 92.4 ± 1.53%.

Regarding `CC1=C(C(=O)O)N2C(=O)[C@@H](NC(=O)[C@H](N)c3ccc(O)cc3)[C@H]2SC1` [cefadroxil], on jack bean (JB) urease, the 50% inhibitory concentration (IC50) was 21.4 ± 0.64 µM and the inhibition at 250 µM was determined as 91.27 ± 0.85%.

Turning to `CC1=C(C(=O)O)N2C(=O)[C@@H](NC(=O)[C@H](N)c3ccccc3)[C@H]2SC1` [cefalexin], at jack bean (JB) urease, the midpoint of inhibition, the IC50, lay at 145.8 ± 0.37 µM; the “urease inhibitory profile (in words)” value is “poor inhibitory potential”; the inhibition at 250 µM is 72.5 ± 0.94%.

With `CO/N=C(\C(=O)N[C@@H]1C(=O)N2C(C(=O)[O-])=C(C[N+]3(C)CCCC3)CS[C@H]12)c1csc(N)n1` [cefepime], at jack bean (JB) urease, 78.65 ± 0.45 µM corresponded to half-maximal inhibition (IC50) and the inhibition at 250 µM was 73.3 ± 1.35%.

In the case of `C=CC1=C(C(=O)O)N2C(=O)[C@@H](NC(=O)/C(=N\OCC(=O)O)c3csc(N)n3)[C@H]2SC1` [cefixime], on jack bean (JB) urease, the IC50 came to 215.5 ± 0.76 µM, the “urease inhibitory profile (in words)” value was “poor inhibitory potential” and the inhibition at 250 µM was 68.5 ± 1.85%.

As to `CCN1CCN(C(=O)N[C@@H](C(=O)N[C@@H]2C(=O)N3C(C(=O)O)=C(CSc4nnnn4C)CS[C@H]23)c2ccc(O)cc2)C(=O)C1=O` [cefoperazone], on jack bean (JB) urease, the inhibition at 250 µM was 34.54 ± 0.26%.

With `CO/N=C(\C(=O)N[C@@H]1C(=O)N2C(C(=O)O)=C(COC(C)=O)CS[C@H]12)c1csc(N)n1` [cefotaxime], on jack bean (JB) urease, the half-inhibitory concentration (IC50) came out at 27.4 ± 0.74 µM and the inhibition at 250 µM was found to be 81.9 ± 1.46%.

`COCC1=C(C(=O)O)N2C(=O)[C@@H](NC(=O)/C(=N\OC)c3csc(N)n3)[C@H]2SC1` [cefpodoxime]: at jack bean (JB) urease, half-maximal inhibition (IC50) was put at 23.7 ± 0.82 µM and the inhibition at 250 µM came to 91.3 ± 1.86%.

Regarding `CC=CC1=C(C(=O)O)N2C(=O)[C@@H](NC(=O)[C@H](N)c3ccc(O)cc3)[C@H]2SC1` [cefprozil], on jack bean (JB) urease, the “inhibition (%) at 0.25 mM” value is 42.76 ± 0.27%.

Consider `CC1=C(C(=O)O)N2C(=O)[C@@H](NC(=O)[C@H](N)C3=CCC=CC3)[C@H]2SC1` [cefradine], for which, on jack bean (JB) urease, the IC50 amounted to 226.8 ± 0.95 µM and the inhibition at 250 µM came out at 54.9 ± 1.54%.

Turning to `CC(C)(O/N=C(\C(=O)N[C@@H]1C(=O)N2C(C(=O)[O-])=C(C[n+]3ccccc3)CS[C@H]12)c1csc(N)n1)C(=O)O` [ceftazidime], at jack bean (JB) urease, half-maximal inhibition (IC50) was put at 123.6 ± 0.19 µM; the “inhibition (%) at 0.25 mM” value is 76.94 ± 1.57% and 49.52 ± 1.78%.

Take `CO/N=C(\C(=O)N[C@@H]1C(=O)N2C(C(=O)O)=CCS[C@H]12)c1csc(N)n1` [ceftizoxime]: the inhibition at 250 µM on jack bean (JB) urease stood at 32.41 ± 0.24%.

On to `CO/N=C(\C(=O)N[C@@H]1C(=O)N2C(C(=O)O)=C(CSc3nc(=O)c(=O)[nH]n3C)CS[C@H]12)c1csc(N)n1` [ceftriaxone], for which, at jack bean (JB) urease, the midpoint of inhibition, the IC50, lay at 157.4 ± 0.42 µM; the “urease inhibitory profile (in words)” value was “poor inhibitory potential”; the inhibition at 250 µM turned out to be 72.6 ± 0.98%.

As to `CO/N=C(\C(=O)N[C@@H]1C(=O)N2C(C(=O)O)=C(COC(N)=O)CS[C@H]12)c1ccco1` [cefuroxime], at jack bean (JB) urease, the IC50 amounted to 241.5 ± 0.87 µM and the inhibition at 250 µM worked out at 51.7 ± 1.56%.

In the case of `O=C(O)c1cn(C2CC2)c2cc(N3CCNCC3)c(F)cc2c1=O` [ciprofloxacin], on jack bean (JB) urease, the IC50 amounted to 134.5 ± 0.52 µM, the “urease inhibitory profile (in words)” value is “weak enzyme inhibitors” and the inhibition at 250 µM worked out at 78.3 ± 0.85%. Also, the “urease inhibitory profile (in words)” value at jack bean (JB) urease (listed as Ciprofloxacin) is listed as “weak urease inhibitions”.

For `CO/N=C1\CN(c2nc3c(cc2F)c(=O)c(C(=O)O)cn3C2CC2)CC1CN` (stereo not shown) [gemifloxacin], at jack bean (JB) urease, the IC50 was 16.5 ± 0.85 µM and the inhibition at 250 µM came to 92.5 ± 1.35%.

In general, Ki refers to the equilibrium dissociation constant of an inhibitor or competing ligand from its target. By Vmax is commonly meant the rate approached at saturating substrate. `C[C@H]1COc2c(N3CCN(C)CC3)c(F)cc3c(=O)c(C(=O)O)cn1c23` [levofloxacin] had a Ki at JB urease enzyme of 4.91 µM. Also, on JB urease enzyme (JB urease), the maximum velocity amounted to 84.51 μm/min, the type of inhibition entry is “competitive inhibitors” and the “Vmax” value turned out to be 84.51 µM/min. For the same compound, the type of inhibition result on JB urease enzyme (JB urease, listed as Levofloxacin) is reported as “competitive inhibition”. In addition, on jack bean (JB) urease, the half-inhibitory concentration (IC50) was 7.24 ± 0.29 µM and the inhibition at 250 µM turned out to be 81.92 ± 0.62%.

For the compound `COc1c(N2C[C@@H]3CCCN[C@@H]3C2)c(F)cc2c(=O)c(C(=O)O)cn(C3CC3)c12` [moxifloxacin], on jack bean (JB) urease, the IC50 was 135.3 ± 0.39 µM, the “urease inhibitory profile (in words)” value is “weak urease inhibitions; also recorded: weak enzyme inhibitors” and the inhibition at 250 µM came to 75.27 ± 0.74%.

Compound `CC1COc2c(N3CCN(C)CC3)c(F)cc3c(=O)c(C(=O)O)cn1c23` (stereo not shown) [ofloxacin] yielded a Ki at JB urease enzyme of 5.43 µM. Also, at JB urease enzyme (JB urease), the type of inhibition result is reported as “competitive inhibition; also recorded: competitive inhibitors” and the “Vmax” value came out at 86.62 µM/min. On jack bean (JB) urease, the half-maximal inhibitory concentration (IC50) turned out to be 13.2 ± 0.32 µM and the inhibition at 250 µM is 83.67 ± 0.67%.

Take `C[C@@H]1CN(c2c(F)c(N)c3c(=O)c(C(=O)O)cn(C4CC4)c3c2F)C[C@H](C)N1` [sparfloxacin]: at jack bean (JB) urease, the IC50 turned out to be 213.9 ± 0.32 µM and the inhibition at 250 µM was determined as 57.6 ± 0.62%.

On to `NC(N)=S` [thiourea], for which, at JB urease enzyme (JB urease), the type of inhibition entry is given as “competitive” and the “Vmax” value stood at 110.1 µM/min. At JB urease enzyme (JB urease, inhibitory constant), the affinity, expressed as Ki, was 19.7 µM. For the same compound, the “inhibition (%) at 0.25 mM” value at jack bean (JB) urease is recorded as 98.21 ± 0.18%.
